Experimental data from ChEMBL document CHEMBL5058577, “EUbOPEN Chemogenomics Library 2 (Multiplex)” (2022).

Test system: Fibroblast
Assay: Multiplex assay against human fibroblast
Type: toxicity, cell-based
Procedure, shortened: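 Values for tubulin, mitochondrial-mass and membrane-permeability phenotypes are per cents of cells with healthy nuclei. These cells were identified by CellPathfinder machine-learning gating of live cells that had been stained at seeding with Hoechst33342, BioTracker Green Microtubule Cytoskeleton Dye, MitoTracker Red and Annexin V Alexa Fluor 680 and imaged on a CQ1 microscope at 37°C and 5% CO2 after compound addition. The gating first set Hoechst high-intensity objects apart from normal cells, then split normal cells into healthy, pyknosed or fragmented nuclei, and pyknosed cells into mitotic or apoptotic.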

[1] = 12 h, 1 µM, compound concentration 1 uM, replicate 1
[2] = 12 h, 1 µM, compound concentration 1 uM, replicate 2
[3] = 12 h, 10 µM, compound concentration 10 uM, replicate 1
[4] = 12 h, 10 µM, compound concentration 10 uM, replicate 2
[5] = 24 h, 1 µM, compound concentration 1 uM, replicate 1
[6] = 24 h, 1 µM, compound concentration 1 uM, replicate 2
[7] = 24 h, 10 µM, compound concentration 10 uM, replicate 1
[8] = 24 h, 10 µM, compound concentration 10 uM, replicate 2
[9] = 48 h, 1 µM, compound concentration 1 uM, replicate 1
[10] = 48 h, 1 µM, compound concentration 1 uM, replicate 2
[11] = 48 h, 10 µM, compound concentration 10 uM, replicate 1
[12] = 48 h, 10 µM, compound concentration 10 uM, replicate 2

## CC(C)(C)c1cc(NC(=O)Nc2ccc(-c3cn4c(n3)sc3cc(OCCN5CCOCC5)ccc34)cc2)no1 [QUIZARTINIB]
[1]
  Population Apoptotic (%): 42%
  Population Fragmented Nuclei (%): 16%
  Population Healthy Nuclei (%): 65%
  Population Hoechst High Intensity Objects (%): 2%
  Population Membrane Permeable-Phenotype (%): 0%
  Population Mitochondria Different-Phenotype (%): 7%
  Population Mitotic Cells (%): 57%
  Population Normal (%): 97%
  Population Pyknosed Nuclei (%): 17%
  Population Tubulin-Different-Phenotype (%): 31%
  Total Cell Count: 150
[2]
  Population Apoptotic (%): 41%
  Population Fragmented Nuclei (%): 24%
  Population Healthy Nuclei (%): 52%
  Population Membrane Permeable-Phenotype (%): 1%
  Population Mitochondria Different-Phenotype (%): 5%
  Population Mitotic Cells (%): 58%
  Population Pyknosed Nuclei (%): 23%
  Population Tubulin-Different-Phenotype (%): 41%
  Total Cell Count: 137
[3]
  Population Apoptotic (%): 43%
  Population Fragmented Nuclei (%): 34%
  Population Healthy Nuclei (%): 56%
  Population Hoechst High Intensity Objects (%): 3%
  Population Membrane Permeable-Phenotype (%): 0%
  Population Mitochondria Different-Phenotype (%): 10%
  Population Mitotic Cells (%): 56%
  Population Normal (%): 96%
  Population Pyknosed Nuclei (%): 8%
  Population Tubulin-Different-Phenotype (%): 75%
  Total Cell Count: 190
[4]
  Population Apoptotic (%): 48%
  Population Fragmented Nuclei (%): 35%
  Population Healthy Nuclei (%): 45%
  Population Hoechst High Intensity Objects (%): 5%
  Population Membrane Permeable-Phenotype (%): 5%
  Population Mitochondria Different-Phenotype (%): 5%
  Population Mitotic Cells (%): 51%
  Population Normal (%): 94%
  Population Pyknosed Nuclei (%): 18%
  Population Tubulin-Different-Phenotype (%): 70%
  Total Cell Count: 162
[5]
  Population Apoptotic (%): 58%
  Population Fragmented Nuclei (%): 14%
  Population Healthy Nuclei (%): 72%
  Population Hoechst High Intensity Objects (%): 1%
  Population Membrane Permeable-Phenotype (%): 0%
  Population Mitochondria Different-Phenotype (%): 6%
  Population Mitotic Cells (%): 41%
  Population Normal (%): 98%
  Population Pyknosed Nuclei (%): 12%
  Population Tubulin-Different-Phenotype (%): 32%
  Total Cell Count: 137
[6]
  Population Apoptotic (%): 42%
  Population Fragmented Nuclei (%): 25%
  Population Healthy Nuclei (%): 61%
  Population Hoechst High Intensity Objects (%): 3%
  Population Membrane Permeable-Phenotype (%): 2%
  Population Mitotic Cells (%): 57%
  Population Normal (%): 96%
  Population Pyknosed Nuclei (%): 13%
  Population Tubulin-Different-Phenotype (%): 44%
  Total Cell Count: 152
[7]
  Population Apoptotic (%): 75%
  Population Fragmented Nuclei (%): 33%
  Population Healthy Nuclei (%): 57%
  Population Hoechst High Intensity Objects (%): 1%
  Population Membrane Permeable-Phenotype (%): 0%
  Population Mitochondria Different-Phenotype (%): 21%
  Population Mitotic Cells (%): 25%
  Population Normal (%): 98%
  Population Pyknosed Nuclei (%): 8%
  Population Tubulin-Different-Phenotype (%): 71%
  Total Cell Count: 190
[8]
  Population Apoptotic (%): 39%
  Population Fragmented Nuclei (%): 40%
  Population Healthy Nuclei (%): 46%
  Population Hoechst High Intensity Objects (%): 4%
  Population Membrane Permeable-Phenotype (%): 1%
  Population Mitochondria Different-Phenotype (%): 10%
  Population Mitotic Cells (%): 60%
  Population Normal (%): 95%
  Population Pyknosed Nuclei (%): 13%
  Population Tubulin-Different-Phenotype (%): 70%
  Total Cell Count: 179
[9]
  Population Apoptotic (%): 75%
  Population Fragmented Nuclei (%): 19%
  Population Healthy Nuclei (%): 71%
  Population Hoechst High Intensity Objects (%): 8%
  Population Membrane Permeable-Phenotype (%): 0%
  Population Mitochondria Different-Phenotype (%): 5%
  Population Mitotic Cells (%): 25%
  Population Normal (%): 91%
  Population Pyknosed Nuclei (%): 9%
  Population Tubulin-Different-Phenotype (%): 38%
  Total Cell Count: 145
[10]
  Population Apoptotic (%): 42%
  Population Fragmented Nuclei (%): 30%
  Population Healthy Nuclei (%): 60%
  Population Hoechst High Intensity Objects (%): 3%
  Population Membrane Permeable-Phenotype (%): 1%
  Population Mitochondria Different-Phenotype (%): 8%
  Population Mitotic Cells (%): 57%
  Population Normal (%): 96%
  Population Tubulin-Different-Phenotype (%): 34%
  Total Cell Count: 158
[11]
  Population Apoptotic (%): 79%
  Population Fragmented Nuclei (%): 30%
  Population Healthy Nuclei (%): 56%
  Population Hoechst High Intensity Objects (%): 7%
  Population Membrane Permeable-Phenotype (%): 0%
  Population Mitochondria Different-Phenotype (%): 25%
  Population Mitotic Cells (%): 20%
  Population Normal (%): 92%
  Population Pyknosed Nuclei (%): 13%
  Population Tubulin-Different-Phenotype (%): 74%
  Total Cell Count: 195
[12]
  Population Apoptotic (%): 60%
  Population Fragmented Nuclei (%): 44%
  Population Healthy Nuclei (%): 50%
  Population Hoechst High Intensity Objects (%): 3%
  Population Membrane Permeable-Phenotype (%): 2%
  Population Mitochondria Different-Phenotype (%): 6%
  Population Mitotic Cells (%): 40%
  Population Normal (%): 96%
  Population Pyknosed Nuclei (%): 5%
  Population Tubulin-Different-Phenotype (%): 59%
